Source: ChEMBL document CHEMBL1212775, “A novel class of meso-tetrakis-porphyrin derivatives exhibits potent activities against hepatitis C virus genotype 1b replicons in vitro” (Antimicrob Agents Chemother, 2010)
pEC50, pIC50: −log10 of the molar value. Calls of active or inactive are those of the source. The rule behind the calls is not given here.

Columns and labels:
[1] = test system: Hepatitis B virus; experiment: Antiviral activity against Hepatitis B virus infected in human 2.2.15 cells assessed as reduction of […] after 72 hrs by southern DNA hybridization method; format: functional, organism-based; settings: HepG2 2.2.15, 72 h
[2] = test system: Hepatitis C virus; experiment: Antiviral activity against Hepatitis C virus genotype 1b Con1 infected in human Huh-luc/neo-ET replicon cells assessed as inhibition of virus-induced cytopathic effect after 24 hrs by luciferase reporter assay; format: functional, organism-based, Hepacivirus hominis
Outline: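 Huh-luc/neo-ET cells seeded at 1 × 10^5 per well and treated with DMSO or serially diluted compound up to 250 nM. Harvested at 24 or 48 h. Luciferase run in triplicate and RLU normalized to total protein (Bradford), expressed as percent of mock control. Three independent repeats averaged.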

[3] = test system: Hepatitis C virus; experiment: Antiviral activity against Hepatitis C virus genotype 1b Con1 infected in human Huh-luc/neo-ET replicon cells assessed as reduction of replicon luciferase signal after 72 hrs by luciferase reporter assay in presence of 0% fetal bovine serum; format: functional, organism-based, Hepacivirus hominis
Outline: (§1)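 Huh-luc/neo-ET cells without G418, incubated with serially diluted compounds in medium containing 5%, 10%, 20% or 40% (vol/vol) FBS. Firefly luciferase read after 72 h. EC50 from dose-effect curves. The 0% value is a theoretical EC50 extrapolated from the plot of EC50 versus serum level. Means ± SD of three independent experiments.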

[4] = Cytotoxicity against human HuH7 cells by luminescence based cell viability assay; set-up: species or system Huh-7
Outline: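 Exponentially growing Huh-7 cells seeded at 1 × 10^4 per well and incubated with compounds for 3 days. Viability read by CellTiter-Glo luminescence, used for dark compounds that interfere with methylene blue absorbance at 595 nm. CC50 derived.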

[5] = test system: Hepatitis C virus; experiment: Antiviral activity against Hepatitis C virus genotype 1b Con1 infected in human Huh-luc/neo-ET replicon cells assessed as inhibition of viral rebound dosed at 300 nM incubated for 9 days followed by compound removal and reintroduction of 250 ug/ml G418 measured after 15 days post compound withdrawal; format: functional, organism-based; settings: Hepacivirus hominis
Outline: (§2)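 In a separate run, Huh-luc/neo-ET replicon cells were treated for 9 days without G418. Drug was then withdrawn and cells were kept for a 15-day rebound period under G418 selection. Surviving cells were scored as the fraction of the population that outlasted selection.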

[6] = test system: Hepatitis C virus; experiment: Antiviral activity against Hepatitis C virus genotype 1b Con1 infected in human Huh-luc/neo-ET replicon cells assessed as viral replicon survival dosed at 300 nM incubated for 9 days followed by compound removal and reintroduction of 250 ug/ml G418 measured after 15 days post compound withdrawal; format: functional, Hepacivirus hominis; outline: as §2
[7] = test system: Hepatitis C virus; experiment: Antiviral activity against blasticidin resistant Hepatitis C virus genotype 1b Con1 replicon infected in human HuH7 cells assessed as reduction in viral RNA level by RT-PCR; format: functional, organism-based, Hepacivirus hominis; settings: Con1, Huh-7
[8] = test system: Hepatitis C virus; experiment: Antiviral activity against Hepatitis C virus genotype 1b Con1 infected in human Huh-luc/neo-ET replicon cells assessed as reduction of replicon luciferase signal after 72 hrs by luciferase reporter assay in presence of 20% fetal bovine serum; format: functional, organism-based, Hepacivirus hominis; outline: as §1
[9] = test system: Hepatitis C virus; experiment: Antiviral activity against Hepatitis C virus genotype 1b Con1 infected in human Huh-luc/neo-ET replicon cells assessed as inhibition of viral rebound dosed at 1 uM incubated for 9 days followed by compound removal and reintroduction of 250 ug/ml G418 measured after 15 days post compound withdrawal; format: functional, organism-based; settings: Hepacivirus hominis; outline: as §2
[10] = test system: CCRF-CEM; experiment: Mitochondrial DNA toxicity in human CEM cells; format: cell-based
Outline: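 CEM cell lysates slot-blotted and hybridized with an mtDNA-specific probe, then reprobed with an Alu probe as internal control. Bands quantified by autoradiography and densitometry.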

[11] = Cytotoxicity against human Huh-7 cells by luminescence based cell viability assay
[12] = test system: Hepatitis C virus; experiment: Antiviral activity against Hepatitis C virus genotype 1b Con1 infected in human Huh-luc/neo-ET replicon cells assessed as viral replicon survival dosed at 50 nM incubated for 12 days followed by compound removal and reintroduction of 250 ug/ml G418 measured after 12 days post compound withdrawal; format: functional, Hepacivirus hominis
Outline: (§3)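 Huh-luc/neo-ET cells were seeded at 2 × 10^5 per well and kept without G418 for 12 days with DMSO or up to 1 μM drug. Cells were split every 3 days, with medium and drug renewed. Drug was then removed and 250 μg/ml G418 added for 12 more days, sampling at confluence. HCV 5′UTR RNA was measured by one-step qRT-PCR, normalised to β-actin and expressed relative to mock. Viability was read by CellTiter-Glo as % of mock.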

[13] = test system: Hepatitis C virus; experiment: Antiviral activity against Hepatitis C virus genotype 1b Con1 infected in human Huh-luc/neo-ET replicon cells assessed as inhibition of viral RNA level dosed at >300 nM incubated for 12 days measured after 12 days of exposure relative to untreated control
[14] = test system: Hepatitis C virus; experiment: Antiviral activity against Hepatitis C virus genotype 1b Con1 infected in human Huh-luc/neo-ET replicon cells assessed as reduction in viral RNA level after 48 hrs by RT-PCR; format: functional, organism-based, Hepacivirus hominis
Outline: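 Cells seeded at 1 × 10^5 per well and treated with DMSO or compound up to 250 nM for 24, 48 or 72 h. Total RNA diluted to 50 ng/μl. Replicon RNA (5′ UTR) measured in triplicate by one-step qRT-PCR, normalized to β-actin mRNA, and expressed as percent of mock control. Three independent repeats.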

[15] = test system: Hepatitis C virus; experiment: Antiviral activity against Hepatitis C virus genotype 1b Con1 infected in human Huh-luc/neo-ET replicon cells assessed as reduction of replicon luciferase signal after 72 hrs by luciferase reporter assay; format: functional, organism-based, Hepacivirus hominis
Outline: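 Replicon cells grown without G418, seeded at 5 × 10^3 per well, treated next day in duplicate with serial dilutions (DMSO control) at 37°C for 72 h. After a PBS wash, cells lysed in ice-cold passive lysis reagent and firefly luciferase RLU read as percent of compound-free control. EC50 by nonlinear regression of the dose-effect curve.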

[16] = test system: Hepatitis C virus; experiment: Antiviral activity against Hepatitis C virus genotype 1b Con1 infected in human Huh-luc/neo-ET replicon cells assessed as inhibition of viral rebound dosed at 1 uM incubated for 12 days followed by compound removal and reintroduction of 250 ug/ml G418 measured after 9 days post compound withdrawal; format: functional, organism-based; settings: Hepacivirus hominis; outline: as §3
[17] = test system: Hepatitis C virus; experiment: Antiviral activity against Hepatitis C virus genotype 1b Con1 infected in human Huh-luc/neo-ET replicon cells assessed as reduction of replicon luciferase signal after 72 hrs by luciferase reporter assay in presence of 10% fetal bovine serum; format: functional, organism-based, Hepacivirus hominis; outline: as §1
[18] = test system: Hepatitis C virus; experiment: Antiviral activity against Hepatitis C virus genotype 1b Con1 infected in human Huh-luc/neo-ET replicon cells assessed as reduction of replicon luciferase signal after 72 hrs by luciferase reporter assay in presence of 5% fetal bovine serum; format: functional, organism-based, Hepacivirus hominis; outline: as §1
[19] = test system: Hepatitis C virus; experiment: Antiviral activity against Hepatitis C virus genotype 1b Con1 infected in human Huh-luc/neo-ET replicon cells assessed as inhibition of viral rebound dosed at 300 nM incubated for 12 days followed by compound removal and reintroduction of 250 ug/ml G418 measured after 9 days post compound withdrawal; format: functional, organism-based; settings: Hepacivirus hominis; outline: as §3
[20] = test system: Hepatitis C virus; experiment: Antiviral activity against Hepatitis C virus genotype 1b Con1 infected in human Huh-luc/neo-ET replicon cells assessed as viral replicon survival dosed at 50 nM incubated for 12 days followed by compound removal and reintroduction of 250 ug/ml G418 measured after 6 days post compound withdrawal; format: functional, Hepacivirus hominis; outline: as §3

## O=C(O)c1cc(C(=O)O)cc(-c2ccc(-c3c4nc(c(-c5ccc(-c6cc(C(=O)O)cc(C(=O)O)c6)cc5)c5ccc([nH]5)c(-c5ccc(-c6cc(C(=O)O)cc(C(=O)O)c6)cc5)c5ccc([nH]5)c(-c5ccc(-c6cc(C(=O)O)cc(C(=O)O)c6)cc5)c5nc3C=C5)C=C4)cc2)c1
[1]
  pEC50: < 4.70
[2]
  pEC50: 7.24
[2]; Hepacivirus hominis
  inhibition: Dose-dependent effect
[3]
  pEC50: 8.19
[4]
  CC50: > 50 µM
[5]
  inhibition: Active
[6]
  Survival: 0.4%
[7]
  pEC50: 7.85
[8]
  pEC50: 7.41
[9]
  inhibition: Active
[10]
  pIC50: < 4.30
[11]
  CC50: > 50 µM
[12]
  Survival: 13.1%
[13]
  fold change (FC): 4.5
[14]
  pEC50: 7.44
[14]; Hepacivirus hominis
  inhibition: Dose-dependent effect
[15]
  pEC50: 7.62
[16]
  inhibition: Active
[17]
  pEC50: 7.62
[18]
  pEC50: 7.89
[19]
  inhibition: Active
[20]
  Survival: 8.5%
